Reference: ChEMBL document CHEMBL4513216, “Probing the Open Global Health Chemical Diversity Library for Multistage-Active Starting Points for Next-Generation Antimalarials” (ACS Infect Dis, 2020)

Assay: Toxicity liver stage against HepG2, at 10uM
Assay type: cell-based
Parameters: test concentration 10 uM, cell line HepG2-A16-CD81EGFP
Conditions: human, HepG2-A16-CD81EGFP cells; read-out: INHIBITION
Outline: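 Uninfected HepG2-A16-CD81EGFP cells, 3 × 10^3 per well, 1536-well, plated on prespotted compound at 10 μM final, parasite-free screening media added to match infected plates; puromycin 10 μM positive, DMSO 0.5% negative; run in parallel with 48 h PbLuc assay at 37 °C, 5% CO2; viability by CellTiter-Glo luminescence, normalized to controls.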

Structure (SMILES)	cytotoxicity at 10 µM [%]
CSc1cccc(CN2CCC(CCC(=O)NC3CC3)CC2)c1	1.28
CN(C)CCO[C@@H]1CC[C@H]2[C@H]1OCCN2C(=O)c1ccccc1F	2.25
CNC(=O)C1(c2cnccn2)CCCN1C(=O)Cc1ccsc1 (stereo unspecified)	4.12
CN(C(=O)c1ccn(C)n1)[C@@H]1CCC[C@@H](Oc2ccccc2)[C@@H]1O	-10.3
O=C(c1ccno1)N1CCCC(c2ncncc2-c2ccncc2)C1 (stereo unspecified)	-19.9
O=C(c1ccncc1)N1CCCC(c2cc(C(F)F)n3ncnc3n2)C1 (stereo unspecified)	-4.45
Cn1ccnc1CN1CCOC(C)(C(=O)N2CCOCC2)C1 (stereo unspecified)	1.27
Oc1nc(N2CCOCC2)nc2c1CCN(Cc1ccccc1)CC2	-4.03
CCc1nc2ccccc2c(=O)n1CC1(O)CCN(C(=O)C(C)C)CC1	-24.3
CC(C)N1CCC(Cc2cncc(-c3cc(F)ccc3C(=O)O)n2)C1 (stereo unspecified)	-6.88
COc1cc(CN2C[C@H](OC)[C@]3(CCCO3)C2)ccc1F	-7.61
O=C1NCCCCC1SCc1coc(-c2ccccc2)n1 (stereo unspecified)	11.6
CCc1oc(C(=O)N2CCCC(c3nnn[nH]3)C2)cc1C (stereo unspecified)	9.09
Cc1cc(C)c(NC(=O)Nc2cnn(CC(O)CN(C)C)c2)c(C)c1 (stereo unspecified)	12.5
CS(=O)(=O)CCNC(=O)Nc1ccc(Cl)cc1-n1cccc1	48.2
Cc1cc(OCCC(=O)NCc2ccc(F)cc2)nnc1C	4.4
O=C(NCC[S+]([O-])Cc1ccccc1)c1ccc2[nH]c(=O)[nH]c2c1 (stereo unspecified)	6.11
Cn1ncc2c(=O)[nH]c(N3CCCC3c3cccs3)nc21 (stereo unspecified)	-0.53
Cc1cc(NC(=O)N(C)CCN2CCN(c3ccccc3)CC2)on1	4.79
Cc1nc(C)c(C(=O)N2CCCc3c(F)cccc32)o1	-6.75
CC(Nc1ccc2c(c1)CCC2)c1nc(C2CC2)no1 (stereo unspecified)	7.92

Structure (SMILES)	cytotoxicity at 10 µM [%]
CC(C)(C)OC(=O)N1CCC(C(=O)NC2CCS(=O)(=O)C2)CC1 (stereo unspecified)	-6.81
CN(C)c1ccc(C(=O)N(Cc2ccncc2)CC2CCCO2)nn1 (stereo unspecified)	14.2
Cc1nc(CNCC2CCCN(C(=O)OC(C)(C)C)C2)cs1 (stereo unspecified)	-18.2
NC(=O)NC(=O)CN1CCN(CC2CC2)c2ccccc21	11.7
Cc1occc1C(=O)N1CCOC2(CCCC2)C1	-10.9
CN(Cc1cnn(C)c1)S(=O)(=O)N1CCc2ccccc2C1	-6.47
O=S(=O)(CCCc1ccccc1)Cc1nnnn1C1CC1	-1.01
CCCC(NC(=O)c1cscc1C)c1nnn[nH]1 (stereo unspecified)	19.5
CSc1ccc(CNCCS(=O)(=O)N2CCOCC2)cc1	4.83
Cn1cc(CC(=O)N2CCOC(c3nc(C(C)(C)C)n[nH]3)C2)cn1 (stereo unspecified)	2.4
Cc1ccc(OC2CCN(S(=O)(=O)N(C)C)CC2)nc1	7.68
CN1CC(C(=O)N2CCC(Oc3ccccc3Cl)CC2)CC1=O (stereo unspecified)	9.99
CCn1ncc2c1CCCC2NCc1cscn1 (stereo unspecified)	-2.42
Cc1nc(CN2CCN(C(C)C(=O)NC3CCCC3)CC2)cs1 (stereo unspecified)	-3.9
CCOCc1ccc(CNc2nc(OC)ncc2Cl)cc1	13.2
COc1ccc(-c2ccc(C(=O)NCCCC(N)=O)c(F)c2)c(F)c1	0.393
CNC(=O)C(C)(C)CNC(=O)Nc1ccc(C)cn1	0.973
CC(C)N(C)C(=O)c1ccc(Cl)c(NC(=O)CCN2C(=O)CCC2=O)c1	-2.63
Cc1ccccc1S(=O)(=O)NC(=O)C1(c2ccccc2)CCC1	-6.9
Cc1cc(C(=O)N2CCN(Cn3cc(Cl)cn3)CC2)c(C)o1	10.9
CSCc1cc(F)ccc1CNCc1cccnc1	-9.84

Structure (SMILES)	cytotoxicity at 10 µM [%]
CCN(CC)S(=O)(=O)CCNC(=O)N(C)C(C)c1ccccn1 (stereo unspecified)	10.6
N#CCSCCCN1CCCC(C(=O)N2CCCCCC2)C1 (stereo unspecified)	4.01
CCOC[C@@H]1CCC[C@]12CN(S(=O)(=O)c1cn(C)cn1)CCO2	5.7
O=C(NCC1CC1)[C@H]1C[C@H]2OCC[C@H]2N(Cc2ccoc2)C1	-3.01
COCC1CN(C(=O)c2ccoc2C)Cc2nccn2C1 (stereo unspecified)	6.1
C[C@@H]1CN(C(=O)c2ccsc2)C[C@]12CCN(c1ccsc1)C2=O	1.88
COc1ccc2c(c1)OCC(Cc1cc(C(=O)N3CCCC3)ccn1)C2 (stereo unspecified)	-0.675
CCNC(=O)[C@@H]1C[C@H](N)CN1Cc1ccc2cccc(Cl)c2n1	5.91
O=S(=O)(NCCn1cc(C2CCCNC2)nn1)c1ccc(Cl)cc1 (stereo unspecified)	-17.1
CCc1cc(N2CCC(N[C@@H]3CS(=O)(=O)C[C@H]3O)CC2)nc(N(C)C)n1	-0.157
CC(C)C1CN(Cc2nccn2C(C)C)CCC(=O)N1CC1CC1 (stereo unspecified)	-11
O=C(NCc1nncn1C1CCCCC1)C1COc2ccccc2O1 (stereo unspecified)	2.83
O=C(c1ccc2cccc(F)c2n1)N1CCN(CCn2cncn2)CC1	7.02
O=C(O)[C@@H]1CN(C(=O)CCc2ccccn2)C[C@H]1c1ccccc1	7.96
O=C(NCCN1CCCC(CO)C1)c1ccc2scnc2c1 (stereo unspecified)	8.61
Cc1nc(CNCc2ccc(OC34CCCN(CC3)C4)cc2)n[nH]1 (stereo unspecified)	1.01
CC(C)(C)C(=O)NCCC1CN(Cc2ccccc2F)CCO1 (stereo unspecified)	-2.05
CNc1ncc(CN(C)Cc2cc(O)c3cc(C)cc(C)c3n2)cn1	-13.9
Fc1ccc(CCN2CCC(c3nnc(-c4cccnc4)o3)CC2)cc1	6.59
OC1CCCN(Cc2c(-c3ccco3)[nH]c3ncccc23)C1 (stereo unspecified)	-5.87
Cc1ncsc1-c1nnc(C2CCN(Cc3ccc(F)cc3)CC2)o1	3.52

Structure (SMILES)	cytotoxicity at 10 µM [%]
COc1cccc(N2CCN(C(=O)CN(C)c3cnccn3)CC2)c1	-15.2
CC(=O)NC1CCCN(Cc2csc(-c3ncccn3)n2)C1 (stereo unspecified)	-13.1
CN1CCN(c2cc(CNC(=O)c3cnccn3)ccn2)CC1	-8.92
Cc1cc(CN2CCCC(Cn3cncn3)C2)on1 (stereo unspecified)	-25.2
Cc1n[nH]c(C2CN(CCc3cccs3)CCO2)n1 (stereo unspecified)	-15.8
CCCc1n[nH]c(C2CN(C(=O)c3ccnc(C4CC4)n3)CCO2)n1 (stereo unspecified)	-7.49
Cc1nn(C)c(C)c1C1CCCN1C(=O)c1cnc2n[nH]c(C)c2c1 (stereo unspecified)	-8.38
CCc1nc(C2CCCN2C(=O)CCNS(C)(=O)=O)no1 (stereo unspecified)	-1.77
CC(NC(=O)CCc1cccs1)c1nnc2n1CCC2 (stereo unspecified)	-4.22
Cc1ccc(N2CCCN(C(=O)CC3CCCO3)CC2)nn1 (stereo unspecified)	-3.68
CNC(=O)[C@@H](c1ccccc1OC)N1CCC[C@H]1C(=O)NC1CC1	-4.39
CC(C)Nc1nc(N2CCCC2)nc2c1CCN(S(C)(=O)=O)CC2	6.43
Cc1cccc(CN2CCO[C@@H]3CC(COc4ccccn4)C[C@H]32)n1 (stereo partly specified)	-3.31
Cc1ccc(N2C[C@@H]3OCCN(CC4CC4)[C@@H]3C2)nn1	3.59
Cn1ncc2c1CCCC2NCc1ccc(Br)s1 (stereo unspecified)	-4.41
Cc1ccc(C(=O)N2C[C@@H](OCc3cccnc3)[C@H]3OCCC[C@@H]32)o1	-2.52
Cc1oncc1C(=O)NCc1cc(=O)n2c(n1)CN(C(C)C)CCC2	2.45
O=C(NC1CCC(O)CC1)c1ccc2nc(-c3ccc(F)cc3)cn2c1 (stereo unspecified)	1.31
